Bioassay records from PubChem BioAssay.
APJ ag: APJ receptor agonism; P35414; activation, % at 20 µM; AID 2520; hit rate 0.11% among 330,000; CHO-K1 APJ PathHunter beta-arrestin, luminescence; 0% DMSO wells, 100% apelin;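 active = activation more than six SD over the plate average, tested at 20 µM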;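 note: 0% = DMSO alone and 100% = apelin-13 at 10 nM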
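assay system = CHO-K1 APJ beta-arrestin complementation cell line | input = cell density 1000 per well | dosing = compound 20 µM once, DMSO 1% | timing = compound 90 min 25 °C, reagent 1 h | measured by = luminescence from split beta-galactosidase complementation, Galacton Star/Emerald II substrate | read-out basis = APJ agonist activity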
EBI2 block: blocks human EBI2 receptor beta-arrestin signaling; P32249; EBI2 beta-arrestin recruitment, luminescence, 7a,25-OHC stimulated; inhibition, % at 5 µM; hit rate 0.81% among 360,000; AID 651636; in the data active = inhibition above about 38%;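 note: enzyme fragment complementation signal reports receptor beta-arrestin coupling in cells; 0% = agonist plus DMSO wells and 100% = wells without agonist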
CXCR6 block: inhibitors of human CXCR6 receptor; CHO-K1 PathHunter CXCR6 beta-arrestin, luminescence; O00574; inhibition, % at 20 µM; hit rate 0.36% among 360,000; in the data active = inhibition above about 34%, passing the limit was not always enough;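 note: antagonist mode with CXCL16 agonist at 10 nM final; 0% = 10 nM CXCL16 with DMSO and 100% = unstimulated wells without agonist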
Target sequence (O00574 whole entry, looked up): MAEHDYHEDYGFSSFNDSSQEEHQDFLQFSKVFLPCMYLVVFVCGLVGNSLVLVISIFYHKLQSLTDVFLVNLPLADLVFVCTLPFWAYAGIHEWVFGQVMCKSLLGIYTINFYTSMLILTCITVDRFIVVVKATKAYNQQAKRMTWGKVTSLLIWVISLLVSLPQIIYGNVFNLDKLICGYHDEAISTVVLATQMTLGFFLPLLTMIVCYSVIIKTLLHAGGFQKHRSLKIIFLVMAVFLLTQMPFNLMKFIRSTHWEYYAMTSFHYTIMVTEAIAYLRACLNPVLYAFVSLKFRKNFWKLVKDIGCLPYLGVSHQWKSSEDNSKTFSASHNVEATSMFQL
APJ antag: APJ receptor antagonism | CHO-K1 APJ beta-arrestin complementation, luminescence | inhibition, % at 20 µM | hit rate 0.32% among 330,000;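 active = inhibition above about 40% at 20 µM, limit read from the data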;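 note: cells challenged with 10 nM apelin-13 agonist together with compound; plate controls were apelin-13 plus DMSO wells for no effect and DMSO wells lacking apelin-13 for full effect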
CCR6 antag: antagonists of human CCR6 receptor; P51684; CHO-K1 CCR6 PathHunter beta-arrestin, luminescence, CCL20-stimulated; inhibition, % at 20 µM; hit rate 0.49% among 340,000; AID 493098;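 active = compounds whose inhibition of the agonist-driven luminescence signal at 20 µM reaches about 50%, limit read from the data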;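 note: cells stimulated with CCL20 at 14 nM final; plate controls were DMSO with CCL20 for no effect and DMSO without agonist for full effect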
Target sequence (P51684 whole entry, looked up): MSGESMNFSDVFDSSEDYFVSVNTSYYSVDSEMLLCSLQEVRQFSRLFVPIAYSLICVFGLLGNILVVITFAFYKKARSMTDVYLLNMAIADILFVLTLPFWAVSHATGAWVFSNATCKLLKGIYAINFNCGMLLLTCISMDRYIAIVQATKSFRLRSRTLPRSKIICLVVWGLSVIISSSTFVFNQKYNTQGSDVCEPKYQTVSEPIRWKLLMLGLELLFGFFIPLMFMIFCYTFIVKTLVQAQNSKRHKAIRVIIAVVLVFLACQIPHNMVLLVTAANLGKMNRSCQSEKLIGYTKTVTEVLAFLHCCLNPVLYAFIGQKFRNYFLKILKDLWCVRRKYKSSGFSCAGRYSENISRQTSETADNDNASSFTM
The depositor's hits bear a star; / = no result given. In the library only some 1.5% were active in any assay of this set; here they are far more common.

SMILES | APJ ag | EBI2 block | CXCR6 block | APJ antag | CCR6 antag
COc1cc(N(C)C)ccc1C=c1c2ccccc2n2c1cc(-c1ccccc1)[n+]2C | / | 32.0 | 60.0* | / | 64.7*
COc1ccc([N+](=O)[O-])cc1NC(=S)NC(C)=O | -2.1 | -4.0 | 4.0 | 15.9 | 12.2
CC1CC(C)CN(S(=O)(=O)CCNC(=O)c2ccccc2)C1 (stereo unspecified) | -3.0 | -6.5 | -7.8 | 14.6 | 6.5
O=C(Oc1c(Cl)cc(Cl)c2cccnc12)c1cccc([N+](=O)[O-])c1 | -4.6 | 11.4 | 37.5 | 17.6 | 68.4*
N#C/C(=N\Nc1ccc([N+](=O)[O-])cc1)C(N)=S | -10.5 | 18.8 | 53.4* | 69.3* | 68.6*
Cc1c(N=NC2=C(O)CCCC2=O)c(=O)n(-c2ccccc2)n1C | -2.6 | 7.1 | 49.3* | 12.4 | 69.9*
CC(C)(C)OC(=O)N(CCc1ccccc1)Cc1ccccc1OCc1cccc(NC(=O)/C=C/c2ccccc2)c1 | / | 19.9 | -2.1 | / | 13.3
CCOC(=O)C1(Cc2cccc(OC)c2)CCCN(Cc2cnn(C)c2)C1 (stereo unspecified) | -0.2 | 0.1 | 5.3 | 2.0 | 18.4
COC(=O)c1ccc2nc(C3CCCCC3)c(CC(C)(C)C)n2c1 | / | 5.2 | 3.2 | / | /
CC(=O)c1cccc(NC(=O)CCc2nnc3ccc(N4CCOCC4)nn23)c1 | 1.7 | -6.0 | 4.0 | 3.4 | 6.0
FC(F)(F)C1=Nc2cccc3cccc(c23)N1 | 12.3 | -5.4 | 62.5* | -41.3 | 80.0*
CCOc1ccc(C(=O)NC(=S)Nc2cccnc2)cc1 | -2.0 | -2.5 | 1.4 | 11.4 | 6.9
CCCCn1nnnc1C1(C)CCC(=O)N1Cc1cccnc1 (stereo unspecified) | / | -11.1 | -1.9 | / | /
Nc1c(S(=O)(=O)O)cc(NC(=O)c2ccccc2)c2c1C(=O)c1ccccc1C2=O | -1.0 | 10.6 | 28.6 | 0.6 | 54.8*
CN(C)c1ccc(C=c2c3cc([N+](=O)[O-])ccc3n3c2cc(-c2ccccc2)[n+]3C)cc1 | / | 13.6 | 49.0* | / | 67.5*
COc1ccc(C(=O)/C=C2/C(=O)Nc3ccccc32)c(OC)c1 | 1.7 | 79.6* | 15.9 | 25.2 | 25.0
Cc1ccc(NC(=O)c2cnccn2)c(C)c1 | -5.0 | 4.9 | -7.1 | 1.2 | -4.2
C#CCN(C[C@@H]1[C@@H](OC(=O)NCC2CCCCC2)[C@@H](OC(=O)NCC2CCCCC2)Cn2c(=O)ccc(=O)n21)S(=O)(=O)c1ccc(C)cc1 | / | 81.4* | -8.4 | / | /
CCOC(=O)c1ccc(NC(=O)c2ccc(C)c(S(=O)(=O)N3CCOCC3)c2)cc1 | 11.3 | -20.1 | -14.7 | -18.2 | -18.7
COc1cc2nc(CN3CCN(C(c4ccccc4)c4ccccc4)CC3)[nH]c(=O)c2cc1OC | -0.8 | / | / | -6.9 | /
O=C(COC(=O)C1CC1)Nc1ccc(Cl)cc1Cl | -4.0 | -10.8 | -2.2 | -10.8 | 3.2
CCOC(=O)Cc1csc(NC(=O)/C=C\c2ccccc2)n1 | 0.8 | 8.1 | -2.2 | -0.6 | 4.8
CC(C)SC1=NC(C)(C)C=C(/C=C/c2c(Cl)cccc2Cl)N1 | -1.2 | -0.5 | 8.6 | 11.1 | 52.2*
O=C(NC(=S)Nc1ccccc1)c1cc(-c2ccccc2)nc2ccccc12 | -5.6 | 5.3 | 28.7 | 34.6 | 55.2*
CNc1ccc(N=Nc2cccc3ncccc23)cc1 | / | 34.4 | 41.4* | / | 60.9*
SMILES | APJ ag | EBI2 block | CXCR6 block | APJ antag | CCR6 antag
Cc1ccc(-c2nn3c(-c4ccco4)nnc3c3ccccc23)cc1S(=O)(=O)NCC1CCCO1 (stereo unspecified) | -10.3 | 17.2 | 0.0 | 11.4 | 50.9*
Cn1nc(C(=O)NC2CCCCC2)c2c1-c1ccccc1S(=O)(=O)C2 | -1.7 | -4.4 | -7.3 | 6.2 | 25.3
CN1CCN(C(=O)c2ccc(-c3ccccc3)cc2)CC1 | -0.4 | 8.8 | -10.4 | 8.2 | 3.8
CN1C(=O)C(C)(C)c2cc(S(=O)(=O)NCC3CCC(C(=O)NCc4ccccc4)CC3)ccc21 (stereo unspecified) | 2.5 | 6.3 | 0.7 | -25.6 | -5.0
CCCCNC(=S)NNC(=O)c1cc(-c2cccnc2)nc2ccccc12 | -9.3 | 1.1 | 21.7 | -0.3 | 53.6*
Nc1cc(=O)[nH]c(SCC(=O)Nc2cc(Cl)cc(Cl)c2)n1 | -2.7 | 11.3 | 7.0 | -5.3 | -1.4
CC(C)SC1=NC(C)(C)C=C(/C=C/c2ccc(Cl)cc2Cl)N1 | -8.8 | 5.7 | 14.4 | 1.0 | 50.8*
O=C1c2cccc3c([N+](=O)[O-])ccc(c23)C(=O)N1c1nccs1 | 0.3 | 15.5 | 43.3* | 27.2 | 73.3*
O=C(c1ccc(C(F)(F)F)cc1)N1CCN(S(=O)(=O)c2ccc3c(c2)OCCCO3)CC1 | -0.8 | 51.1* | -6.1 | -3.3 | 12.1
CC(C)Cc1nc2oc3c(N4CCN(CCO)CC4)ncnc3c2c2c1CCCC2 | -4.3 | 51.2* | 5.4 | -1.2 | 17.1
COC(=O)[C@@]1(Cc2ccccc2)[C@H]2C(=O)N(C)C(=O)[C@H]2[C@H]2CN=C(SCC(=O)c3ccccc3)N21 | / | -8.7 | 10.8 | / | 11.2
FC(F)(F)c1cccc(CON=C2CCN(c3ncc(C(F)(F)F)cc3Cl)CC2)c1 | -3.6 | 14.3 | -1.5 | -12.1 | 28.7
COc1cc(/C=C2/C(=O)N(c3ccc(Br)cc3)N=C2C)cc([N+](=O)[O-])c1O | -10.1 | / | / | 48.2* | /
Cc1ccc(S(=O)(=O)/N=C2\C=C(Nc3ccc(O)cc3)C(=O)c3ccccc32)cc1 | -2.7 | -6.9 | 30.5 | 25.7 | 63.0*
COCCNc1nc(NCCOC)c2sc(-c3ccccc3)cc2n1 | / | 12.3 | 2.8 | / | /
CCOC(=O)c1c(C)[nH]c(C(=O)Nc2cc(OCC)c(N3CCOCC3)cc2OCC)c1C | -1.8 | 25.8 | 5.8 | 10.3 | -7.5
CCCCC(=O)Nc1nc2c(s1)COc1ccccc1-2 | -6.2 | 5.0 | 2.2 | -2.7 | 7.2
COc1cc(/C=C2/C(=O)ON=C2C)cc(Cl)c1O | -5.0 | -3.9 | 33.6 | 29.4 | 58.9*
COc1ccc(Cc2c(C(C)(C)C)nc3ccc(Cl)cn23)c(C)c1 | / | 16.1 | -2.6 | / | /
O=[N+]([O-])c1ccc(N=Nc2c(Cl)cc(O)cc2Cl)cc1 | / | 4.6 | 44.1* | / | 73.9*
O=C(CN1C(=O)NC2(CCc3ccccc32)C1=O)NCCc1ccccc1 (stereo unspecified) | -2.0 | -1.8 | 9.2 | -0.8 | 9.6
COc1ccc(C(=O)N2CCN(C)C(=O)[C@@H]2C)cc1OC1CCN(C(C)C)CC1 | -4.3 | 6.6 | 3.8 | 2.8 | -0.9
N=C1/C(=C/c2cccn2CCOc2ccccc2)C(=O)N=C2SC=C(c3ccccc3)N12 | -2.1 | 41.0* | 20.5 | 8.6 | 41.6
COc1ccccc1NS(=O)(=O)c1cc([N+](=O)[O-])ccc1N/N=C/c1sc(N2CCOCC2)nc1-c1ccccc1 | / | 27.4 | 43.8* | / | 62.5*
CC(C)N1C(=O)C(=O)N(CC(=O)N(C)c2ccccc2)C1=O | -3.0 | -18.8 | 3.7 | 10.3 | 0.7
Cc1ccc(Nc2c([N+](=O)[O-])ccc3c2=NC2(CCCCC2)N=3)cc1 | 3.8 | 62.2* | 4.7 | -45.8 | 31.1
CCN1C(=O)/C(=C/C=C2\C=CN(CC)c3ccccc32)SC1=S | / | 15.8 | 33.8 | / | 53.1*
O=C(/C=C/c1ccccn1)c1cc(Br)ccc1O | 0.1 | 10.7 | 4.9 | -5.2 | 59.3*
OC(COc1c(Cl)cc(Cl)cc1Cl)CN1CCCCC1 (stereo unspecified) | -6.4 | -3.8 | -0.3 | 9.0 | 69.3*
COc1ccccc1N1CCN(C(=O)CCNC(=O)c2ccco2)CC1 | -3.8 | -0.8 | 3.1 | 1.2 | -0.1
